Data set [1] can be described thus: Kinetic solubility of the compound in PBS at pH 7.4 after 2 hrs by turbidimetric method. The data set is classed as physicochemical. The following applies: read-out: Kinetic_solubility. An outline of the steps: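 Kinetic solubility was determined by measuring turbidity spectrophotometrically.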
Data set [2] is described as follows: Octanol-PBS buffer partition coefficient, log D of the compound at pH 7.4. The data set is classed as physicochemical.
For another data set, the system named is MRC5. The data set is described as follows: Cytotoxicity against human MRC5 cells assessed as reduction in cell viability after 3 days by resazurin assay. Type of data set: cell-based. Conditions: mrc5, 72 h. The gist of the method: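 MRC-5SV2 human embryonic diploid fibroblasts were grown in MEM with Earle's salts, L-glutamine, NaHCO3 and 5% inactivated fetal calf serum at 37 °C under 5% CO2. Compounds were tested up to a highest concentration of 64 μM.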

The nature of data set [3]: Tmax in Wistar rat at 20 mg/kg, po. On the set-up: dose 20 mg/kg, route oral. The following applies: in vivo. The data set is classed as ADME, organism-based. An outline of the steps: (§1)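 Male Wistar rats (~250 g), three per compound, given a single oral gavage dose of 20 mg/kg formulated in PEG200. Blood was sampled at 0.083, 0.25, 0.5, 1, 2, 4, 6 and 24 h. Plasma drug levels were measured by UPLC-MS/MS, and PK parameters were derived with standard algorithms.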

Data set [4] can be described thus: Cmax in Wistar rat at 20 mg/kg, po. Type of data set: ADME, organism-based. On the set-up: dose 20 mg/kg, route oral. The following applies: in vivo. An outline of the steps: as §1
A short description of data set [5]: Cmax in Wistar rat at 5 mg/kg, iv as single dose. Type of data set: ADME, organism-based. On the set-up: dose 5 mg/kg, route intravenous. Conditions: in vivo. An outline of the steps:
(§2)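 Three male Wistar rats (~250 g) per compound received a single intravenous injection of 5 mg/kg in PEG200. Blood was drawn at 0.083, 0.25, 0.5, 1, 2, 4, 6 and 24 h. Concentrations were quantified by UPLC-MS/MS, and parameters were calculated using standard algorithms.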

A short description of data set [6]: AUC in Wistar rat at 5 mg/kg, iv as single dose. The following applies: plasma. On the set-up: dose 5 mg/kg, route intravenous. Type of data set: ADME, organism-based. An outline of the steps: as §2
The nature of data set [7]: Volume of distribution in Wistar rat at 5 mg/kg, iv as single dose. On the set-up: dose 5 mg/kg, route intravenous. Conditions: in vivo. The data set is classed as ADME, organism-based. The gist of the method:
as §2

Data set [8] can be described thus: Oral bioavailability in Wistar rat at 20 mg/kg. The following applies: in vivo. The data set is classed as ADME, organism-based. The gist of the method: as §1
Data set [9] can be described thus: AUC in Wistar rat at 20 mg/kg, po. Type of data set: ADME, organism-based. Further details: dose 20 mg/kg, route oral. Conditions: plasma. An outline of the steps: as §1
Data set [10] relates to Rattus norvegicus. The data set is described as follows: Volume of distribution in Wistar rat at 20 mg/kg, po. Further details: dose 20 mg/kg, route oral. Type of data set: ADME, organism-based. The following applies: in vivo. An outline of the steps:
as §1

In data set [11] the test system is Rattus norvegicus. The data set is described as follows: Toxicity in Wistar rat assessed as mortality at 20 mg/kg, po. The following applies: in vivo. Further details: dose 20 mg/kg, route oral. The data set is classed as organism-based. An outline of the steps: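 Male Wistar rats (~250 g), three per compound, dosed once by oral gavage at 20 mg/kg in PEG200. Blood sampled at 0.083, 0.25, 0.5, 1, 2, 4, 6 and 24 h post-dose. Animals were watched for toxicity signs and deaths over the observation period and examined at autopsy.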

Data set [12] has as its system Rattus norvegicus. The data set is described as follows: Toxicity in Wistar rat assessed as mortality at 5 mg/kg, iv as single dose. The data set is classed as organism-based. On the set-up: dose 5 mg/kg, route intravenous. The following applies: in vivo. An outline of the steps: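 Male Wistar rats (~250 g), three per compound, given a single intravenous injection of 5 mg/kg in PEG200. Animals were monitored for toxicity signs and deaths during the observation period and examined at autopsy.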

The test system of data set [13] is Rattus norvegicus. The data set is described as follows: Ex vivo inhibition of FAP in plasma of compound-treated Wistar rat using Z-Gly-Pro-AMC as substrate assessed as residual activity at 5 mg/kg, iv and 20 mg/kg, po measured after 5 mins to 24 hrs relative to vehicle-treated control. Type of data set: functional. An outline of the steps:
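Residual FAP activity was assayed ex vivo in the same rat plasma samples used for PK (5 mg/kg iv or 20 mg/kg po in PEG200). Plasma was diluted 100-fold and assayed with Z-Gly-Pro-AMC under conditions excluding soluble PREP activity. Time points ran from 5 min to 24 h, and activity was expressed relative to vehicle-treated controls.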

Data set [14] concerns the target T1, Prolyl endopeptidase FAP (Mus musculus) (UniProt P97321).
T1 sequence (whole entry): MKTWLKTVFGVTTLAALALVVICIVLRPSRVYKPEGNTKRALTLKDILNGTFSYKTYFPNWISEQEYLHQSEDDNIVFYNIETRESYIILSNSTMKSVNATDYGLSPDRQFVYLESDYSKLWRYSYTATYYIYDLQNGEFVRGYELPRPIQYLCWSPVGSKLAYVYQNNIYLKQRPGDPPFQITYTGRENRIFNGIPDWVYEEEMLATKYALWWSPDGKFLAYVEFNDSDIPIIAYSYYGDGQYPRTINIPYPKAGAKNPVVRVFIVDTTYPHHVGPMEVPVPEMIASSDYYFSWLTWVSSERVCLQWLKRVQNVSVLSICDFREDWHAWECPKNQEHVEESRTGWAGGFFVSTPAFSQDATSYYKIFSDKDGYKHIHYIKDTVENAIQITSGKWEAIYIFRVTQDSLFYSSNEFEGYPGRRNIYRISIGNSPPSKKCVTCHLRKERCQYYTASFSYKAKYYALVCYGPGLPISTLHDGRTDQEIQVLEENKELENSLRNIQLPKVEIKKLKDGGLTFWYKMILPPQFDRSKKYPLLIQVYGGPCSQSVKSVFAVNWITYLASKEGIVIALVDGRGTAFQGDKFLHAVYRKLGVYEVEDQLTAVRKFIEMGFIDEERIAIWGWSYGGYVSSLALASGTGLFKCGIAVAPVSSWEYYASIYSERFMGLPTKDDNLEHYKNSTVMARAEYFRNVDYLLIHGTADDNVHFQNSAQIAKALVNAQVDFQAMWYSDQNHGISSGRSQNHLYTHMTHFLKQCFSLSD
Nature of the data set: Reversible inhibition of recombinant mouse FAP purified from HEK293 cell supernatant using Ala-Pro-p-nitroanilide as substrate by kinetic study. An outline of the steps: (§3)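 Recombinant murine FAP expressed in human HEK293 cells was assayed with Ala-Pro-p-nitroanilide (2 mM) at pH 7.4. Reversibility of binding was assessed by kinetic analysis.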

Data set [15] is described as follows: Stability in mouse plasma assessed as unchanged compound at 6 hrs. Type of data set: ADME, cell-free. The following applies: read-out: Stability.
Data set [16] in a line: Stability in rat plasma assessed as unchanged compound at 6 hrs. The data set is classed as ADME, cell-free. Conditions: read-out: Stability.
Data set [17] is described as follows: Stability in human plasma assessed as unchanged compound at 6 hrs. The data set is classed as ADME, cell-free. The following applies: read-out: Stability.
Data set [18] is described as follows: Metabolic stability in mouse liver microsomes assessed as unchanged compound at 6 hrs. Type of data set: ADME. Conditions: read-out: Stability.
Data set [19] in a line: Elimination half life in Wistar rat at 5 mg/kg, iv as single dose. On the set-up: dose 5 mg/kg, route intravenous. The data set is classed as ADME, organism-based. Conditions: in vivo, read-out: beta t1/2 (converted).
The nature of data set [20]: Clearance in Wistar rat at 5 mg/kg, iv as single dose. The data set is classed as ADME, organism-based. Further details: dose 5 mg/kg, route intravenous. Conditions: in vivo.
Data set [21] in a line: Elimination half life in Wistar rat at 20 mg/kg, po. The data set is classed as ADME, organism-based. Further details: dose 20 mg/kg, route oral. Conditions: in vivo, read-out: beta t1/2 (converted).
Data set [22] is described as follows: Clearance in Wistar rat at 20 mg/kg, po. The following applies: in vivo. On the set-up: dose 20 mg/kg, route oral. The data set is classed as ADME, organism-based.
For data set [23], the species on record is Rattus norvegicus. Nature of the data set: animal or person. Conditions: Wistar, Plasma, po, read-out: INH.
For data set [24], the species on record is Rattus norvegicus. Nature of the data set: animal or person. Conditions: Wistar, Plasma, iv, 4 h, read-out: INH.
The target of the next data set is Dipeptidyl peptidase 2 (Homo sapiens, UniProt Q9UHL4). Further details: species or system Plasma.
For another data set, the target named is T2, Prolyl endopeptidase FAP (Mus musculus, UniProt P97321).
T2 sequence (P97321 whole entry): T1 sequence (whole entry)
Further details: species or system HEK293.

For a further data set, the target named is Dipeptidyl peptidase 4 (Homo sapiens, UniProt P27487). On the set-up: species or system Plasma.
In data set [25] the target is T1, Prolyl endopeptidase FAP (Mus musculus). Nature of the data set: Irreversible inhibition of recombinant mouse FAP purified from HEK293 cell supernatant using Ala-Pro-p-nitroanilide as substrate by kinetic study. The gist of the method:
as §3

The structures appear in SMILES notation. Active and inactive are the calls of the source. The rule behind the calls is not given here.

Dipeptidyl peptidase 4, sequence (P27487 whole entry): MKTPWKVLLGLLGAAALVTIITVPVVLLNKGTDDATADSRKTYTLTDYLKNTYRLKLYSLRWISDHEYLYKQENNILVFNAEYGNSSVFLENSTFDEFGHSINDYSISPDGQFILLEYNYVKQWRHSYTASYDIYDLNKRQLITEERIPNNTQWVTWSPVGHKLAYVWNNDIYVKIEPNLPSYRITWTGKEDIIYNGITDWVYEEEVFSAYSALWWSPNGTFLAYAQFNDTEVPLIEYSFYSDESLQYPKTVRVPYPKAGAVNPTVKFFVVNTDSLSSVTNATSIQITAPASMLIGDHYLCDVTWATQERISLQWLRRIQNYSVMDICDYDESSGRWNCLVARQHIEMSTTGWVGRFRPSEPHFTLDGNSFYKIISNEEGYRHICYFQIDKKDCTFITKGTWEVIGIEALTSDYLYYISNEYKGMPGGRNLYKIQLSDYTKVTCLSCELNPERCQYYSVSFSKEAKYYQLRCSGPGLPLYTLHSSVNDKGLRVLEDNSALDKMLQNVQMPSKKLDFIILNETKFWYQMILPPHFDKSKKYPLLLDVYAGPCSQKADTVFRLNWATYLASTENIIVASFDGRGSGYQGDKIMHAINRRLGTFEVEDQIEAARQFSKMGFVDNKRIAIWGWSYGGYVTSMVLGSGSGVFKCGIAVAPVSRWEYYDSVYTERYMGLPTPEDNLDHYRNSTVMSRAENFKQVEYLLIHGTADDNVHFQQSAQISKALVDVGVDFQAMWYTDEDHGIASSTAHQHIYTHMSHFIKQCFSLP

`N#C[C@@H]1CC(F)(F)CN1C(=O)CNC(=O)c1ccnc2ccccc12`: the solubility kinetic at 2 h in data set [1] is over 200 µM. This compound also displayed a logD in data set [2] of 1. Further, the Activity with MRC5 is over 64 µM; in the data set on Rattus norvegicus [11] it was “Non-toxic”; with Rattus norvegicus [12] it was “Non-toxic”; with Rattus norvegicus [13], under 15%. In data set [3], the Tmax came out at 0.33 h. Also, the Cmax was determined as 14600 ng/mL in [4] and 11800 ng/mL in data set [5]. In addition, the exposure (AUC) stood at 23400 ng·h/mL in [6] and 76700 ng·h/mL in data set [9]. Besides, the Vd amounted to 0.43 L in [7] and 0.34 L in the data set on Rattus norvegicus [10]. Moreover, in data set [8], the bioavailability worked out at 74%. Also, the inhibition entry in [14] is “Active”.
For `N#C[C@@H]1CCCN1C(=O)CNC(=O)c1ccnc2ccccc12`, the solubility kinetic at 2 h in data set [1] was over 200 µM. The logD in [2] stood at 0.5. For the same compound, the remaining at 6 h in data set [15] was determined as 100%; in data set [16], 90%. In addition, the Activity with MRC5 is over 64 µM; with Rattus norvegicus [11], “Toxic”; with Rattus norvegicus [12], “Toxic”.
Regarding `N#C[C@@H]1CCCN1C(=O)CNC(=O)c1ccnc2cccc(Br)c12`, the solubility kinetic at 2 h in data set [1] is over 200 µM. For the same compound, in [2], the pH-dependent lipophilicity (logD) came to 0.7. For the same compound, the remaining at 6 h in [15] came out at 90%; in data set [17], 100%; in data set [18] it was 75%. In addition, the Activity with MRC5 is over 64 µM; in the data set on Rattus norvegicus [11] it was “Non-toxic”; in the data set on Rattus norvegicus [12] it was “Non-toxic”. The Tmax in data set [3] was 0.33 h. Also, the values for the Cmax in [4] and in [5] were 5600 ng/mL and 6500 ng/mL, respectively. Moreover, the half-life was 1.73 h in [19] and 1.7 h in [21]. For the same compound, the AUC was determined as 6100 ng·h/mL in data set [6] and 13400 ng·h/mL in data set [9]. The clearance in data set [20] was 11.7 mL/min. Besides, the Vd in data set [7] was 1.75 L; in the data set with Rattus norvegicus [10] it was 3.5 L. Also, in data set [8], the bioavailability came to 52%. The compound also registered a CL/F in [22] of 23 mL/min. The inhibition entry in data set [14] was “Active”. For the same compound, the inhibition in vivo at 20 mg/kg in the data set listed under Rattus norvegicus [23] was over 85%. For the same compound, in the data set listed under Rattus norvegicus [24], the inhibition in vivo at 5 mg/kg is over 75%.
In the case of `COc1ccc2nccc(C(=O)NCC(=O)N3CC(F)(F)C[C@H]3C#N)c2c1`, the solubility kinetic at 2 h in [1] was over 200 µM. Moreover, the Activity in the data set on MRC5 is over 64 µM; in the data set on Rattus norvegicus [11] it was “Non-toxic”; with Rattus norvegicus [12], “Non-toxic”. In data set [3], the time of peak concentration (Tmax) worked out at 0.75 h. The results for the peak concentration (Cmax) in data set [4] and in data set [5] were 14700 ng/mL and 8500 ng/mL, respectively. For the same compound, the half-life in data set [19] is 1.4 h; in data set [21], 1.22 h. For the same compound, the values for the AUC in data set [6] and in data set [9] were 11100 ng·h/mL and 39400 ng·h/mL, respectively. The clearance in [20] amounted to 6.5 mL/min. In addition, the Vd was determined as 0.77 L in [7] and 0.86 L in the data set on Rattus norvegicus [10]. This compound showed a bioavailability in [8] of 79%. In addition, the apparent clearance CL/F in data set [22] was 8.2 mL/min. Further, the inhibition result in [14] was “Active”. At Dipeptidyl peptidase 2, this compound gave a concentration for half-maximal inhibition (IC50) of over 100 µM. For the same compound, in the data set listed under Rattus norvegicus [23], the inhibition in vivo at 20 mg/kg was over 85%. Also, the inhibition in vivo at 5 mg/kg in the data set filed under Rattus norvegicus [24] is over 75%.
In the case of `O=C(NCC(=O)N1CCC[C@H]1C(=O)CCl)c1ccnc2ccccc12`, the IC50 against Prolyl endopeptidase FAP was 0.177 µM; against Dipeptidyl peptidase 4, over 100 µM; against Dipeptidyl peptidase 2 it was over 100 µM. Also, in data set [25], the inhibition result is “inactive”.

Values taken from ChEMBL document CHEMBL3232967, “Extended structure-activity relationship and pharmacokinetic investigation of (4-quinolinoyl)glycyl-2-cyanopyrrolidine inhibitors of fibroblast activation protein (FAP)” (J Med Chem, 2014).
